Compound activity deposited in PubChem BioAssay by several laboratories.
SR-BI uptake up – SR-BI HDL lipid transfer activation; CHO ldlA[mSR-BI] cells, DiI-HDL uptake fluorescence, 3 h; 100 = double the neutral-control signal; activation, % at 12.5 µM; 320,000 tested, 0.096% active; AID 504775;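 active = mean replicate activation of at least 60% and every replicate at or above 60%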
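Test system: SR-BI-overexpressing, LDLR-lacking CHO cells; Medium: Ham's F12 with 0.5% BSA, HEPES 25 mM, pH 7.4; Schedule: 3 h, 37 °C; Technique: bottom-read fluorescence, 550/595 nm.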
GAA850 FXN act – frataxin GAA850 promoter activation; HEK293 lucGAA850 FXN promoter luciferase reporter, 24 h; percent of 10 µM SAHA response; activation, % at 6 µM; 360,000 tested, 0.56% active; AID 540364;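 active = activation above the average of all compounds screened plus 3 SD, cutoff fixed separately per campaign, cut at about 7.5% in these data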
GASC-1 inh – blocks human GASC-1 demethylase activity; Q9H3R0; AID 2099; 330,000 tested, 0.069% active; inhibition, % at 2.35 µM; GST-JMJD2C(1-420) H3K9me3 demethylation, DELFIA europium;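 active = more than half of a compound's replicate wells show inhibition beyond 50%, single wells judged on their own value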;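 note: signal counts dimethyl H3K9 product captured on neutravidin plate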
SR-BI HDL uptake – inhibitors of mouse SR-BI mediated HDL lipid uptake; ldlA[mSR-BI] CHO cells, DiI-HDL uptake fluorescence, 3 h; inhibition, % at 12.5 µM; 320,000 tested, 0.96% active; AID 488896;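 active = mean replicate inhibition of at least 70% and a set share of replicates each scoring 70 or more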
AHR activator – human AHR activation; P35869; AHR-responsive luciferase reporter cells, luminescence; activation, % at 5 µM; 320,000 tested, 2.5% active; AID 2796; in the data active = activation above about 47%
Target sequence (P35869 whole entry, looked up): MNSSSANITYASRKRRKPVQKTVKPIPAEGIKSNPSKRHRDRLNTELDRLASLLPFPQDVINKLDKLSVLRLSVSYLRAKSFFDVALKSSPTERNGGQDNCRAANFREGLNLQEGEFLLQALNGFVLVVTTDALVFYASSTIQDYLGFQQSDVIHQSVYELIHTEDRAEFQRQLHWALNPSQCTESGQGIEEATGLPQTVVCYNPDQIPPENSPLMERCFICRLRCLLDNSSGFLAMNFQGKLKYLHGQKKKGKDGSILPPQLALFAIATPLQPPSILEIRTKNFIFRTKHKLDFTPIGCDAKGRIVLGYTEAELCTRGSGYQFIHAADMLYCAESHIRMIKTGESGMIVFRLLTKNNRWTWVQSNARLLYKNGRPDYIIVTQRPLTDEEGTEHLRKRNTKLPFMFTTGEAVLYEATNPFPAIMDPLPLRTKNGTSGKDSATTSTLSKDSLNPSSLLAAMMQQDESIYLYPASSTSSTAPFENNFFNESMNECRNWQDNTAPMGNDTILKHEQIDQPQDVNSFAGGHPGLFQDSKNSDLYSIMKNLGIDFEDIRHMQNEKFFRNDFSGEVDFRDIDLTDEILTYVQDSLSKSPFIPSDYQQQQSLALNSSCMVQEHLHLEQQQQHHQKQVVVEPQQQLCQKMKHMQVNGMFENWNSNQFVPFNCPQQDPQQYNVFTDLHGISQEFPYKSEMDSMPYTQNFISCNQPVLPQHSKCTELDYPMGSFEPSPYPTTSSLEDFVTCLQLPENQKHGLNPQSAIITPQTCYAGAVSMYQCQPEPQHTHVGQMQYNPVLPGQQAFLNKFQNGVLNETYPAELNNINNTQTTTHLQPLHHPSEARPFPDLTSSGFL
AHR act cf – human AHR activation, confirmation; shares compounds with AHR activator; human cells, AHR-responsive luciferase reporter, luminescence; activation, % at 9 µM; 2,300 tested, 87% active; AID 2845; in the data active = activation above about 49%;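 note: HepG2 hepatoma cells carrying a DRE-driven firefly luciferase reporter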
PXR counter – counter-screen for AHR activators: human PXR activators | AID 434939 | shares compounds with AHR activator | 2,300 tested, 88% active | cell-based PXR reporter, luciferase luminescence | activation, % at 11.6 µM; in the data active = activation above about 11%;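 note: human hepatoma DPX-2 cells expressing full-length human PXR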
DiI quencher – counter-screen for SR-BI lipid transfer inhibitors: DiI fluorescence quenchers. shares compounds with SR-BI HDL uptake. cell-free DiI-HDL fluorescence quenching, 30 min. AC50, µM (highest dose often 35 µM). 470 tested, 20% active;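 active = quenching, a falling signal, with AC50 below a set limit tied to the top valid dose, actives reach about 32 µM in these data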
GAA30 counter – GAA30 FXN promoter activation counter-screen; shares compounds with GAA850 FXN act; HEK293 lucGAA30 FXN promoter luciferase, 24 h; DMSO = 0%, 5 µM ipriflavone = 100%; activation, % at 6 µM; 1,900 tested, 66% active;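 active = mean activation above the mean of solvent-only control wells plus 3 SD, cut at about 22% in these data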;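 note: counterscreen of GAA850 promoter hits where activity marks nonselective or luminescence artifacts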
FXN GAA850 conf – GAA850 FXN promoter activation confirmation; shares compounds with GAA850 FXN act; HEK293 lucGAA850 FXN promoter luciferase reporter, 24 h; 100% = activation by SAHA; activation, % at 6 µM; 1,900 tested, 86% active;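 active = mean activation above a set limit taken from the primary screen, cut at about 8% in these data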
Numbers stand for hits; - = inactive; ? = inconclusive; . = not tested or not shown. Shown are actives, neighbours in structure and some others; about 3.7% of the full set was active somewhere.

SMILES | SR-BI uptake up | GAA850 FXN act | GASC-1 inh | SR-BI HDL uptake | AHR activator | AHR act cf | PXR counter | others
COc1ccc(Cl)cc1S(=O)(=O)N1CCC(C(=O)N2CCOCC2)CC1 | - | - | - | - | - | . | .
Cn1ncc(Cl)c1C(=O)Nc1ccc2c(c1)OCO2 | - | - | - | - | 123 | 117 | 13
CCOC(=O)C1=C(CNCCOc2ccc(OC)cc2)NC(=O)NC1c1ccc2c(c1)OCO2 (stereo not given) | - | - | - | ? | - | . | . | DiI quencher=-
O=C(Nc1nc2c(F)cccc2s1)c1ccco1 | - | - | - | - | 121 | 72 | 49
CCOc1ccc(CNC(=O)Cn2nc(C)n3nc(-c4ccccc4)cc3c2=O)cc1 | - | - | - | - | - | . | .
C(=N\N=C\c1cccnc1)/c1cccnc1 | - | - | - | - | - | . | .
CN(C)/C=C1\Oc2ccc3ccccc3c2C1=O | - | - | - | - | - | . | .
Cc1cc2nn(-c3ccc(F)cc3)nc2cc1N | - | - | - | - | 109 | 123 | 25
c1cncc(CNc2cccc(-c3nc4ccccc4[nH]3)c2)c1 | - | 8.5 | - | - | 167.0 | 112.3 | 137.3 | GAA30 counter=89.3;FXN GAA850 conf=28.1
COc1ccc(-c2cc(C(=O)NCC3CCCO3)c3ccccc3n2)cc1 (stereo not given) | - | - | - | - | - | . | .
C/C(=C1/C(=O)N(c2ccc([N+](=O)[O-])cc2)N=C1c1ccccc1)N(C)C | . | . | - | . | 87 | - | 29
CCCn1c(/C=C/c2ccccc2)nc2ccccc21 | - | - | - | - | 88 | 118 | 45
COc1ccc(/C=C/C(=O)NC(=S)NNC(=O)c2cccs2)cc1 | - | - | - | - | 94 | - | -
COc1ccc(-c2c(C)nn3c(NC4CCCC4)cc(C)nc23)cc1OC | - | - | - | - | - | . | .
Cc1ccc(-n2ncc(Cl)c2C(=O)NC2CC2)cc1 | - | 8.6 | - | - | 90.4 | 136.4 | 20.6 | GAA30 counter=110.3;FXN GAA850 conf=32.1
CCCCNC(=O)c1cn(CC)c2ccc(S(=O)(=O)N3CCCC3)cc2c1=O | - | - | - | - | - | . | .
Cc1ccc(NC2=NCC(=O)N2Cc2cccs2)cc1C | - | - | - | - | - | . | .
CCOc1ccc(NC(=O)c2ccccc2NC(=O)CNC2CCCC(C)C2C)cc1 (stereo not given) | - | - | - | - | - | . | .
CC(C)c1ccc(NC(=O)c2sccc2-n2cccc2)cc1 | - | - | - | 100.8 | 84.4 | 112.5 | 45.9 | DiI quencher=-
O=C(c1cscn1)N1CCCC(N2CCN(c3ccc(F)cc3)CC2)C1 (stereo not given) | - | - | - | - | - | . | .
Cc1nc(SCc2nc3ccccc3[nH]2)c2oc3ccccc3c2n1 | - | - | - | - | - | . | .
Cc1[nH]c2ccccc2c1/C=C/c1nc2ccccc2c(=O)[nH]1 | . | 8.2 | - | . | 166.0 | 91.2 | 54.7 | GAA30 counter=102.2;FXN GAA850 conf=38.1
Brc1ccc(-c2nnc3sc(CNC4CCCC4)cn23)cc1 | - | - | - | - | - | . | .
Cc1cc(-c2ccc(N3CCOCC3)cc2)nc2ccccc12 | - | 8.0 | - | - | . | . | 51.7 | GAA30 counter=129.9;FXN GAA850 conf=50.3
COc1ccc(/C=C/c2nc(-c3ccccc3O)n[nH]2)cc1 | - | 7.6 | - | - | 94.0 | - | - | GAA30 counter=93.8;FXN GAA850 conf=23.5
SMILES | SR-BI uptake up | GAA850 FXN act | GASC-1 inh | SR-BI HDL uptake | AHR activator | AHR act cf | PXR counter | others
COc1cc2ncnc(Nc3ccc4c(c3)OCO4)c2cc1OC | - | - | - | - | 104 | 101 | 25
CC1CCCCN1C(=O)c1cc(S(=O)(=O)N2CCCCC2)c[nH]1 (stereo not given) | - | - | - | - | - | . | .
CCN(CC)CCNC(=O)c1[nH]c2ccc(OCc3ccccc3)cc2c1C | - | - | - | - | - | . | .
COc1ccc(N2CCN(CC(=O)Nc3ccccc3C(=O)NCc3ccccc3)CC2)cc1 | . | - | . | - | - | . | .
O=C(Nc1ccc2c(c1)OCO2)c1c(Cl)nc2sccn12 | - | - | - | - | 114 | 154 | 53
Cc1ccccc1N1C(=O)c2cc(S(N)(=O)=O)c(Cl)cc2NC1C (stereo not given) | - | - | . | - | - | . | .
O=C(Nc1ccccc1OC(=O)c1ccccc1)c1ccccc1 | - | - | . | - | . | . | .
Cc1ccc(-c2nc(Nc3ccccc3)n[nH]2)cc1 | - | 7.7 | . | - | 121.9 | 110.9 | - | GAA30 counter=112.2;FXN GAA850 conf=38.0
O=C(CN1C2=NCCN2c2ccccc21)c1ccc(Br)cc1 | . | - | - | . | 112 | 71 | 21
Cc1ccc(C)c(S(=O)(=O)N(C)C2CCS(=O)(=O)C2)c1 (stereo not given) | - | - | - | - | - | . | .
CCOc1ccc(N=NC2C(=O)N(C(N)=S)N=C2C)cc1 (stereo not given) | - | - | - | - | 118 | 124 | 22
Cc1ccc(O)c(C(=O)c2cnn(C(=O)COc3ccccc3C#N)c2)c1 | . | . | - | . | - | . | .
CC1(C(=O)NCc2ccc(F)c(F)c2)Cc2c(-c3ccccc3)ccnc2O1 (stereo not given) | . | - | . | . | . | . | .
CNc1oc(/C=C/c2ccccc2)nc1C#N | - | 8.3 | - | - | 135.7 | 111.6 | 17.8 | GAA30 counter=132.9;FXN GAA850 conf=40.0
Cn1c(-c2ccc(Cl)nc2)nc2cc(Cl)ccc21 | - | - | - | - | - | . | .
CCOC(=O)CSc1c(-c2ccc(Cl)cc2)[nH]c2ccccc12 | - | - | - | 75.4 | 92.6 | 60.9 | - | DiI quencher=-
COc1ccccc1N1CCN(C2CCCN(C(=O)c3oc(C)cc3C)C2)CC1 (stereo not given) | - | - | - | - | - | . | .
COc1ccc(-c2coc3cc(OC)cc(OC)c3c2=O)cc1 | - | - | - | - | 93 | 132 | 26
CN(C)c1ccc(Nc2ncnc3ccc(Br)cc23)cc1 | - | - | - | - | 92 | - | -
CCN=C(Nc1ccc(Cl)cc1)c1cccnc1 | - | - | - | - | 104 | 81 | 35
Cc1ccc(NC2=NC(c3ccc(F)cc3)n3c(nc(C)cc3=O)N2)cc1 (stereo not given) | - | - | - | - | - | . | .
COc1cc(OC)cc(C(=O)NC2CCN(CCCOc3ccccc3)CC2)c1 | - | - | - | - | - | . | .
CCC(=O)Nc1c(C(=O)Nc2ccc3c(c2)OCCO3)oc2ccccc12 | - | 9.8 | - | - | 87.3 | - | 29.6 | GAA30 counter=104.0;FXN GAA850 conf=32.0
O=C(CCl)Nc1cccc(-c2cnc3ccccc3n2)c1 | - | - | - | - | 118 | - | -
CCCCCCN1C=CC=C/C1=C/C=C(C#N)C#N | - | - | - | - | - | . | .
